Rows were chosen to be rich in hits. Some 3.7% of all compounds tested hit in one or more screens of this group.
Kir21 block: blocks the mouse Kir2.1 inward-rectifier potassium channel | P35561 | HEK293-Kir2.1, FluxOR thallium flux fluorescence; stronger effect = lower value | B-score at 10 µM | 0.85% of 310,000 active | AID 1672;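 active means fluorescence ratio B-score at or below minus 3 SD of library scores, with starting-brightness B-score within 2 SD, cut at about -4.2 in these data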;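 further: channel flux triggered by added potassium and thallium sulfate stimulus; B-score of peak minus minimum fluorescence over baseline after thallium stimulus; more negative B-score means stronger Kir2.1 block with less thallium influx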
KCNQ1 act: human KCNQ1 channel potentiation or activation | P51787 | CHO-K1 KCNQ1, thallium flux FluxOR fluorescence; stronger effect = higher value | B-score at 10 µM | 0.35% of 310,000 active;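 active means fluorescence ratio B-score, a plate-corrected score, at least three library SD, with initial intensity B-score within 5 SD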
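assay system = CHO-K1 cells stably expressing KCNQ1 | medium = assay buffer, equal DMSO in all wells | timing = 37 °C overnight plating, 90-min dark dye load, 20-min compound pretreatment | measured by = kinetic FluxOR thallium fluorescence, 10-s 1-Hz baseline, 110-s post-stimulus read | measure = fluorescence change relative to baseline, converted to B score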
KCNK9 block: blocks the human KCNK9 two-pore domain potassium channel; Q9NPC2; HEK293 KCNK9, FluxOR thallium flux fluorescence; stronger effect = lower value; B-score at 10 µM; 1.2% of 310,000 active; AID 488922;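 active means ratio B-score over 3 SD below the library mean, with starting fluorescence within 5 SD of its mean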;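 further: negative B-score means less thallium flux so channel inhibition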
Target sequence (Q9NPC2 whole entry, looked up, the tested form may be a part): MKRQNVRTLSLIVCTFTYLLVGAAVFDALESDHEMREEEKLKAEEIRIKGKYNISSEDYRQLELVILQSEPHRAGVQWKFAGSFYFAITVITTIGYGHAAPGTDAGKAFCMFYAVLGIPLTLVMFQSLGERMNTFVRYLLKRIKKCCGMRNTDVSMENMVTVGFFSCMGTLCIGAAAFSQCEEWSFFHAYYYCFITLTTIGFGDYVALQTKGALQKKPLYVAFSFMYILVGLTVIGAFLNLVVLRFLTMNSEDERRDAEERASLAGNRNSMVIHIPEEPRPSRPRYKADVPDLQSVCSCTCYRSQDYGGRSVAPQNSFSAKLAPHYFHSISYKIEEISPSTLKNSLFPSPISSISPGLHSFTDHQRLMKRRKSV
hERG protect: compounds protecting human hERG from proarrhythmic drug block. Q12809. CHO-hERG, FluxOR thallium flux, dofetilide IC70 present. activation (rescue from dofetilide block), less the hit threshold, % at 10 µM. 0.51% of 310,000 active;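 active means activation above the mean of controls blocked by dofetilide plus 5 SD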;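 further: thallium influx through hERG after potassium depolarization seen as dye fluorescence rise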
KCNQ1 inh: human KCNQ1 channel inhibition; B-score at 10 µM; P51787; 1.3% of 310,000 active; CHO-K1 KCNQ1, FluxOR thallium flux fluorescence; stronger effect = higher value;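 active means compounds whose thallium flux B-score, printed positive for inhibition, exceeds three library SD while starting fluorescence stays within three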;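 further: channel opened by potassium depolarization with thallium stimulus after 20 min compound exposure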
KCNK3 inh: human KCNK3 channel inhibition, primary screen | O14649 | CHO-KCNK3 thallium flux, FluxOR fluorescence; stronger effect = lower value | B-score at 10 µM | 0.84% of 340,000 active | AID 602410;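 active means B-score under library mean minus 4 SD, starting fluorescence ratio at most library mean plus 5 SD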;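 further: more negative B-score means stronger inhibition of thallium flux through KCNK3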
KCNK9 block conf: confirmation of human KCNK9 potassium channel inhibitors; 43% of 4,900 active; AID 492992; shares compounds with KCNK9 block; inhibition, % at 10 µM; HEK293 KCNK9 cells, FluxOR thallium flux fluorescence;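 active means thallium signal inhibited by more than 5 SD of the compound-free buffer control wells, on both duplicate plates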;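 further: 0% = assay buffer control wells without compound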
Kir2-1 spec: selectivity of KCNK9 modulators against mouse Kir2.1 | shares compounds with KCNK9 block | Kir2.1 cells, FluxOR thallium flux fluorescence | inhibition, % at 10 µM | 4% of 4,900 active | AID 492993;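 active means thallium signal drop more than 5 SD beyond the mean of the no-compound control wells, seen in both duplicate plates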;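 further: signal is fluorescence rise after thallium addition divided by baseline fluorescence; plate controls were assay buffer only for no effect and full block by chlorpromazine control for full effect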
HEK293 Tl ctr: second counter-screen for KCNK9 modulators: effect in non-induced cells; AID 492997; 40% of 4,900 active; inhibition, % at 10 µM; non-induced KCNK9-HEK293, FluxOR thallium flux; shares compounds with KCNK9 block;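 active means thallium signal drop beyond 5 SD of the untreated control mean, on both duplicate plates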;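 further: plate controls were buffer only IC0 wells for no effect and SID17386958 at its maximal inhibitory level for full effect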
Active calls of the source: *; i = inactive; . = no result shown.

SMILES | Kir21 block | KCNQ1 act | KCNK9 block | hERG protect | KCNQ1 inh | KCNK3 inh | KCNK9 block conf | Kir2-1 spec | HEK293 Tl ctr
Cc1cccc(C)c1OCC(O)CN1CCC(CN2C(=O)c3cccc4cccc(c34)C2=O)CC1 (stereo not drawn) | 1.1 | i | i | -22 | i | i | i | i | i
Cc1c(C(=O)N2CCc3ccccc32)oc2ccccc12 | -0.55 | i | i | -10 | i | i | . | . | .
Cc1ccc(NC2CCCN(C(=O)c3cn4cccc(C)c4n3)C2)cc1C (stereo not drawn) | -0.17 | i | i | -5 | i | i | i | i | i
Cc1sc2ncnc(N3CCC(C(=O)Nc4ccccc4C(C)(C)C)CC3)c2c1C | 0.46 | i | i | -11 | i | i | . | . | .
Cc1ccc(SCCC(=O)NCCSCc2ccccc2C)cc1 | 1.8 | i | i | -8 | i | i | i | i | i
O=C(Cc1c(F)cccc1Cl)Nc1nccs1 | 1.1 | i | i | 0 | i | i | . | . | .
CCCCC(CC)C(=O)Nc1cccc(SC)c1 (stereo not drawn) | -1.1 | i | -9.4* | -12 | i | i | 30%* | i | i
COc1ccc(/C=C/c2nc3ccccc3n2Cc2ccc(OC)c(OC)c2)cc1 | -2.2 | i | -8.1* | -3 | i | i | 58%* | i | 33%*
CCOC(=O)c1cc(-c2ccc(/C=C3/C(=O)N(c4ccc(C(=O)O)cc4)N=C3C)o2)ccc1Cl | 1.7 | i | i | -15 | i | i | i | i | i
Brc1cccc(OCCN2CCc3ccccc3C2)c1 | 0.76 | i | i | -9 | i | i | i | i | i
COc1ccc(C(=O)C(OC(=O)c2ccccc2)c2ccccc2)cc1 (stereo not drawn) | -0.67 | i | -14* | -6 | i | i | 53%* | i | 30%*
O=S1(=O)CCN(Cc2ccccc2C(F)(F)F)CC1 | 0.51 | i | i | -2 | i | i | . | . | .
COc1ccc(NC(=O)CN2CCN(c3c(C)cccc3C)CC2)cc1 | 0.65 | i | i | -8 | i | i | i | i | i
COc1cc(OC)cc(C(=O)N2CCN(Cc3ccccc3Br)CC2)c1 | -0.86 | i | i | -10 | i | i | . | . | .
Cc1ccc(C(=O)N2CCCC(N3CCN(c4cccc(C(F)(F)F)c4)CC3)C2)s1 (stereo not drawn) | 1 | i | i | -13 | i | i | i | i | i
Cc1sc2nc(SCc3nc4ccccc4[nH]3)n(Cc3ccco3)c(=O)c2c1C | 1.4 | i | -8.3* | -9 | i | i | 26%* | i | 32%*
CSc1ccccc1C(=O)Nc1cc(C)cc(C)c1 | -1 | i | i | -10 | i | i | . | . | .
O=C(CSc1nc(-c2ccccc2Cl)ns1)c1ccc(Cl)cc1 | -1.2 | i | -12* | 1 | i | i | 46%* | i | 43%*
Cc1ccc(-c2cc3ccccc3nc2N2CCOCC2)cc1 | -1.1 | i | i | -11 | i | i | i | i | i
COc1cccc(CN2CCC(N(CCc3ccccc3)Cc3ccccc3)CC2)c1OC | -0.8 | i | i | -12 | i | i | . | . | .
Cc1cc(C)cc(NC(=O)CN2CCCN(S(=O)(=O)c3ccc(Br)s3)CC2)c1 | -0.69 | i | -16* | -19 | i | -10* | 70%* | i | 46%*
CC(C)(C)OC(=O)NCCCCCNC(=O)c1nc[nH]c1C(=O)N1CCN(C(=O)OC(C)(C)C)CC1 | . | . | . | . | . | i | . | . | .
COc1ccccc1C#Cc1ccc2c(=O)c3ccccc3n(C)c2c1 | 0.46 | i | -9.7* | -23 | i | i | 44%* | i | i
COc1cccc(CN2CCN(Cc3cccc(Oc4ccccc4)c3)CC2)c1OC | -1.5 | i | i | -10 | i | i | i | i | i
CCOC(=O)C1=C(C)N=c2s/c(=C\c3ccc(OCC(=O)O)cc3)c(=O)n2C1c1ccccc1 (stereo not drawn) | 1.9 | i | i | -11 | i | i | i | i | i
SMILES | Kir21 block | KCNQ1 act | KCNK9 block | hERG protect | KCNQ1 inh | KCNK3 inh | KCNK9 block conf | Kir2-1 spec | HEK293 Tl ctr
COc1ccc([N+](=O)[O-])c(O)c1C(C)=O | . | . | . | . | . | i | . | . | .
CC(C)N1CCOC1c1ccccc1 (stereo not drawn) | . | . | . | . | . | i | . | . | .
c1ccc(-c2cc3cc4c(cc3cn2)OCO4)cc1 | . | . | . | . | . | i | . | . | .
O=C(COc1ccc2ccccc2c1)Nc1cccc2cccnc12 | 1.7 | i | -8.7* | -13 | i | i | 46%* | i | 39%*
O=C1OC(CC(=O)N(Cc2nnc(-c3ccc(Cl)cc3)o2)C2CC2)c2ccccc21 (stereo not drawn) | . | . | . | . | . | i | . | . | .
Cc1cccc(C)c1-n1nnnc1SCSc1nnnn1-c1c(C)cccc1C | 1.6 | i | -13* | -8 | i | i | i | i | 35%*
O=C(NCC(c1ccco1)N1CCc2ccccc2C1)c1cccc(F)c1 (stereo not drawn) | -1.9 | i | i | -13 | i | i | . | . | .
COc1cc(S(=O)(=O)N2CCN(Cc3ccc4c(c3)OCO4)CC2)c(C)cc1C | 1.1 | i | i | -7 | i | i | i | i | i
COc1cccc(NC(=O)CN(C)C(=O)c2ccccn2)c1 | . | . | . | . | . | i | . | . | .
Cc1ccc(O)c(C(CC(=O)NCc2ccco2)c2ccccc2)c1 (stereo not drawn) | -2.6 | i | i | -3 | i | i | . | . | .
CCOC(=O)c1cc2c(ccn2C)n1Cc1ccc(C#N)cc1 | -1.8 | i | -8.3* | -12 | i | i | 37%* | i | 30%*
O=C(Nc1nc(-c2ccccc2)nc2ccccc12)c1ccc(F)cc1 | 1.3 | i | -8.4* | -12 | i | i | 30%* | i | i
C/C(=N\NC(=S)NCc1ccccc1)c1ccc(C#N)cc1 | 1.3 | i | i | -14 | i | i | . | . | .
c1ccc(SCCN2CCN(c3ccccc3)CC2)cc1 | 0.53 | i | i | -8 | i | i | i | i | i
CCN(CC)CCN(C(=O)c1ccc(Br)s1)c1nc2cc3c(cc2s1)OCCO3 | 1.1 | i | i | -20 | i | i | . | . | .
